Paper PMC6939458 (Cancer cell, 2019)
Several values for one entry are separate records, joined by “and”; a condition that tells them apart may be missing. Equal entries are not always repeated. Each block holds one molecule with its values, some of them ahead of it.

What was measured:
MYC [1] = target: T1, MYC (Homo sapiens, UniProt P01106); assay: STD NMR, MYC; format: binding; settings: 975 phosphate analog 100 μM, G5 200 μM
Method in brief: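 Buffer: 50 mM HEPES, 500 mM NaCl, 10 mM β-mercaptoethanol, 5% glycerol, 30 mM imidazole. Ligand spectra recorded with and without each protein individually.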
Target sequence in this assay (P01106 368-454): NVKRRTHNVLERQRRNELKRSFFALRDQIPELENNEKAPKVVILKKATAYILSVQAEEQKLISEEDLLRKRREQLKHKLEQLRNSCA

HIF-1α = HIF-1α (Homo sapiens, UniProt Q16665); assay: Biotinylated compound pull down, HIF-1α; format: binding; settings: cell lysates
HIF-1α, sequence (Q16665 whole entry): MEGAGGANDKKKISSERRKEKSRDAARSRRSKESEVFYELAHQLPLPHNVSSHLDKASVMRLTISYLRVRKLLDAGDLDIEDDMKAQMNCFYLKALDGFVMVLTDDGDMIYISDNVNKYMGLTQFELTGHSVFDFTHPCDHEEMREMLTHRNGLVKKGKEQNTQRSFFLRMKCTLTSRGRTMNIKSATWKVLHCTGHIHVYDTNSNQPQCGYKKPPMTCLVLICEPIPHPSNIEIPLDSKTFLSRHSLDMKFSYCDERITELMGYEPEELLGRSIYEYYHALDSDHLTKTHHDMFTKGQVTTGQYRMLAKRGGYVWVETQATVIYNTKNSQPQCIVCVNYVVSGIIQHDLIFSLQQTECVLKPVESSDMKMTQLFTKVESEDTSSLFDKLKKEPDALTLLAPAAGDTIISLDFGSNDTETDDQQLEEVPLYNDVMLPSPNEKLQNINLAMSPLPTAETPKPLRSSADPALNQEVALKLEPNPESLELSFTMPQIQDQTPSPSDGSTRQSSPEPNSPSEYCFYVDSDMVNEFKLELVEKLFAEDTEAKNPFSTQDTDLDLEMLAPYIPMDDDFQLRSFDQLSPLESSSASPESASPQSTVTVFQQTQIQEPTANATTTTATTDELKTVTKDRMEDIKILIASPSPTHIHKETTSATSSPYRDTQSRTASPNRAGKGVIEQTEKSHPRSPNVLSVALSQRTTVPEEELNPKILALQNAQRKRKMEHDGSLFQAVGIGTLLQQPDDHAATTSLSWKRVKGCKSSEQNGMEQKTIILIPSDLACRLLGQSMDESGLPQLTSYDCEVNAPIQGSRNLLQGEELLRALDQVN
Method in brief: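 A biotin-conjugated test compound was used as bait. Nuclear complexes came from exponentially growing PC3 and P493–6 cells, extracted with a nuclear complex co-IP kit. The pull-down ran in low co-IP buffer with NaCl added to a final 150 mM.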

MYC [2] = target: T1, MYC; assay: Biotinylated compound pull down, MYC; format: binding; settings: for competition of MYC binding to Biotin-361: PC3 cell lysate, excess competitor
Method in brief: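 Nuclear extract from PC3 cells prepared with a nuclear co-IP kit in low co-IP buffer at 150 mM NaCl final. Extract pre-cleared on streptavidin beads 1 hr at 4 °C. About 100 μg extract incubated overnight at 4 °C on a rotator with 1 to 10 μM biotinylated test compound, 10 μM D-biotin or DMSO. Recombinant MYC (0.5 μg) run the same way in buffer with 1% BSA, without pre-clearing. Bound MYC detected by Western blot. For competition, lysate pre-treated with competitor before biotin probe (5 μM).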
Target sequence in this assay (P01106 16-454): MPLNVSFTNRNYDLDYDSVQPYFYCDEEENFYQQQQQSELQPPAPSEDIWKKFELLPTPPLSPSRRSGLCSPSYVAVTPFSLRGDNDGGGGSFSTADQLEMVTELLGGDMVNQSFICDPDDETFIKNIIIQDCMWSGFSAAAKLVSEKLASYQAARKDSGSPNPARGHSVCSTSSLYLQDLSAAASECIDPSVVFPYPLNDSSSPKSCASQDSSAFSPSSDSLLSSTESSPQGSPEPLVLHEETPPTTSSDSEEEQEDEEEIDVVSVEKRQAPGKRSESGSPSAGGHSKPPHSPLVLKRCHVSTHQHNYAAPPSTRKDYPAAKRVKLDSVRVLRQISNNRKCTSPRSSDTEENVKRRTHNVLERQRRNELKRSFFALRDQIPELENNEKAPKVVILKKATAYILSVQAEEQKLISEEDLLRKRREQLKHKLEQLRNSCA

MYC353–439 = MYC353–439 (Homo sapiens, UniProt P01106); assay: Fluorescence polarization competition assay against 10074-G5; format: binding
MYC353–439, sequence (P01106 368-454): as the sequence (P01106 368-454) above

[3] = test system: MYC-dependent cancer cells; assay: Cell viability, MYC-dependent cancer cells; format: cell-based; settings: prostate cancer cells versus PC12, 5 days
Method in brief: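 Cells were seeded at 1000 to 5000 per well in 96-well plates, depending on cell type. Viable cells were counted, or MTS absorbance was read at 490 nm, 2 to 7 days after treatment. MycCaP, PC3, LNCaP and P493–6 were grown in RPMI1640, SK-N-BE(2) in F12 and MV411 in IMDM, each with 10% heat-inactivated FBS and 1% penicillin-streptomycin.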

MYC [4] = assay: Western blot of MYC protein level, stability and phosphorylation in cells; format: cell-based, human; settings: 8 μM
Method in brief: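 PC3 cells, or PC3 stably expressing Flag-MYC, Flag-MYCT58A or Flag-MYCS62A (lentiviral, 1.5 μg/ml puromycin selection), were used. For stability, cells were pretreated 3 hr with compound or DMSO, then given cycloheximide and harvested at time points. MYC, pT58, pS62, GSK3β and pGSK3β S9 were detected by western blot over a time course. Band intensities were densitometrically quantified.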

[5] = 14-day toxicology in mice; format: in vivo, mouse; settings: 100 mg/kg daily for 14 days, analyzed one week later
[6] = Maximum tolerated dose / acute toxicity in mice; format: in vivo; settings: p.o., single dose at 50, 100, 250, 500 or 1000 mg/kg
[7] = Pharmacokinetics of 975 in CD-1 mice; settings: male, CD-1, mouse, in vivo, po
GSK3β-mediated MYC pT58 = GSK3β-mediated MYC pT58 (Homo sapiens, UniProt P01106); assay: In vitro kinase assay; format: biochemical; settings: 6 μM
GSK3β-mediated MYC pT58, sequence (P01106 16-454): as the sequence (P01106 16-454) above
Method in brief: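 Phosphorylation reactions were run in kinase buffer (25 mM Tris-HCl pH 7.5, 5 mM β-glycerophosphate, 2 mM DTT, 0.1 mM sodium vanadate, 10 mM MgCl₂) at room temperature for 2 hr in total.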

MV-411 AML xenografts = assay: MV-411 AML xenograft; format: in vivo, mouse
Method in brief: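 Immunodeficient mice were inoculated with 5×10⁶ MV-411 cells in PBS:matrigel 1:1. They were randomised by tumour volume at ~200 to 500 mm³ and dosed with vehicle, test compound, or test compound plus Ara-C, 5 days a week for 3 weeks. Calipers were read twice weekly and volume was taken as (length × width × width)/2. Body weight was monitored, n = 4 mice/group, mean ± SEM.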

[8] = test system: Lewis Lung Carcinoma (LLC1); assay: LLC1 allograft lung cancer mouse model; format: in vivo; settings: 100 mg/kg/day
Method in brief: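 LLC1 cells (1 × 10⁶) in PBS:matrigel 1:1 were injected subcutaneously into the flanks of female C57BL/6 mice, aged 6–8 weeks. Mice were randomised 3 days after inoculation and given test compound i.p. as 50 mg/kg twice daily (100 mg/kg/day). Tumour growth and body weight were followed, n = 7 mice/group, mean ± SEM.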

MycCaP tumor allografts = assay: MycCaP allograft/xenograft mouse model; format: in vivo
Method in brief: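 Male FVB (allograft) or NSG (xenograft) mice, 6–8 weeks, ~25 g, acclimated >4 days. Injected s.c. in flanks with 1 × 10⁶ MycCaP E-box-luciferase cells in 100 μl Matrigel. Tumors followed by caliper ((length × width × width)/2) and by bioluminescent imaging after i.p. substrate injection. Body weight recorded. Tumor tissue assessed by H&E and immunofluorescence for Ki67, MYC pT58 and PD-L1.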

MYC [9] = target: T1, MYC; assay: Cellular thermal shift assay; format: cell-based; settings: PC3 cells
Method in brief: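 PC3 cells (70–80% confluent; also PC3 stably expressing Flag-MYCT58A, puromycin 1.5 μg/ml selected) treated with test compound or DMSO for 30 min. Cells washed, resuspended in PBS with protease/phosphatase inhibitors plus the same compound dose, split into 7–10 aliquots (~1 million cells each), heated 2 min at graded temperatures, then 3 min room temperature. Lysates boiled 5 min at 90 °C; MYC quantified by Western blot densitometry to build melt curves.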
Target sequence in this assay (P01106 16-454): as above

[10] = test system: MYC transcriptional activity (E-box-luciferase); assay: E-box luciferase reporter assay in vitro; format: cell-based
Method in brief: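 MycCaP cells stably carrying either MYC E-box-luciferase reporter or control mCherry-P2A-luciferase vector plated 10000 cells/well. Serial dilution of test compound added the next day; luminescence read by Steady-Glo after 4 hr treatment.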

MAX(S) = MAX(S) (Homo sapiens, UniProt P61244-2 1-151); assay: EMSA
[11] = MycCaP allograft, 100 mg/kg/day i.p. for 14 days

Molecule: O=P(O)(O)OCOc1ccc(-c2cc(C(F)(F)F)n[nH]2)c(O)c1-c1ccc(Cl)c(C(F)(F)F)c1 [975 phosphate analog, ((4’-chloro-6-hydroxy-3’-(trifluoromethyl)-5-(3-(trifluoromethyl)-1H-pyrazol-5-yl)-[1,1’-biphenyl]-2-yl)oxy)methyl dihydrogen phosphate]
binding to MYC by STD NMR (MYC [1]): bound to MYC

Molecule: Cn1nc(C(F)(F)F)cc1-c1ccc(OCCCNC(=O)CCOCCOCCOCCOCCOCCOCCNC(=O)CCCC[C@@H]2SCC3NC(=O)NC32)c(-c2cc(C(F)(F)F)cc(C(F)(F)F)c2)c1O (stereo partly drawn) [Biotin-361, N-(3-((6-hydroxy-5-(1-methyl-3-(trifluoromethyl)-1H-pyrazol-5-yl)-3’,5’-bis(trifluoromethyl)-[1,1’-biphenyl]-2-yl)oxy)propyl)-1-(5-((4S)-2-oxohexahydro-1H-thieno[3,4-d]imidazol-4-yl)pentanamido)-3,6,9,12,15,18-hexaoxahenicosan-21-amide]
pull down of HIF-1α (HIF-1α): not MAX or another bHLH protein HIF-1α
pull down of recombinant MYC and endogenous MYC (MYC [2]; cell lysates): pulled down

Molecule: Cn1nc(C(F)(F)F)cc1-c1ccc(OCc2ccc(Cl)cc2)c(-c2ccc(Cl)c(C(F)(F)F)c2)c1O [Compound 975, 4’-chloro-6-((4-chlorobenzyl)oxy)-3-(1-methyl-3-(trifluoromethyl)-1H-pyrazol-5-yl)-3’-(trifluoromethyl)-[1,1’-biphenyl]-2-ol]
Kd (MYC353–439): 2500 nM
cell viability [3]: inhibited cell viability in a MYC-dependent manner
MYC degradation and phosphorylation on T58 (MYC [4]): enhanced MYC degradation and phosphorylation on T58
gross and histological analysis of organs [5]: no obvious pathologic abnormalities
hematology, blood chemistry, kidney and liver function [5]: normal complete blood count and differential, normal blood chemistry, and normal kidney and liver function
well tolerated single dose, acute toxicity [6]: up to 1000 mg/kg
Cmax ([7]; 100 mg/kg): 41500 ng/mL and 74 µM
half-life ([7]; 100 mg/kg): 7 h
Cmax ([7]; 250 mg/kg): 54000 ng/mL and 96 µM
half-life ([7]; 250 mg/kg): 12 h
pT58 levels in in vitro kinase assay (GSK3β-mediated MYC pT58): directly increased GSK3β-mediated MYC pT58
efficacy as a single agent (MV-411 AML xenografts; 50 mg/kg/day, 5 days a week): reduced efficacy as a single agent
body weight, combination with Ara-C (MV-411 AML xenografts; 975 50 mg/kg/day, Ara-C 20 mg/kg/day): no obvious impact on mouse body weight
tumor growth, combination with Ara-C (MV-411 AML xenografts; 975 50 mg/kg/day, Ara-C 20 mg/kg/day, 5 days a week): synergized with Ara-C
body weight [8]: no changes in body weight
tumor growth [8]: inhibited tumor growth
tumor inhibition, FVB versus NSG mice (MycCaP tumor allografts; 50 mg/kg twice daily, 3 days): more strongly than in immunodeficient NSG mice
pT58 and PD-L1 levels in tumor tissue (MycCaP tumor allografts; 100 mg/kg/day i.p. for 14 days): increased pT58 and PD-L1 levels
tumor growth, 975 alone (MycCaP tumor allografts; 100 mg/kg/day, 2 days on/2 days off): slowed tumor growth
tumor infiltration of immune cells (MycCaP tumor allografts; CD3+ T cells, B220+ B cells, NKp46+ NK cells, 100 mg/kg/day for 14 days): enhanced tumor infiltration of CD3+ T cells
survival (MycCaP tumor allografts; [11]): increased survival
tumor growth (MycCaP tumor allografts; [11]): significantly inhibited tumor growth
MYC target engagement by CETSA (MYC [9]; 8 μM): confirmed MYC target engagement
E-box-luciferase versus CMV-luciferase activity in vitro [10]: selectively suppressed E-box-luciferase activity

B1: HEX E-box oligo (dsDNA)
DNA 1: CACCCGGTCACGTGGCCTACAC
DNA 2: GTGTAGGCCACGTGACCGGGTG
binding result (MAX(S)): no binding

More lines, now with the values ahead:

pull down of MYC protein (MYC [2]; 10 μM, PC3 cells): pulled down MYC protein
Molecule: Cn1nc(C(F)(F)F)cc1-c1ccc(OCCNC(=O)CCOCCOCCOCCOCCNC(=O)CCCC[C@@H]2SCC3NC(=O)NC32)c(-c2cc(C(F)(F)F)cc(C(F)(F)F)c2)c1O (stereo partly drawn) [Biotin-975, N-(2-((6-hydroxy-5-(1-methyl-3-(trifluoromethyl)-1H-pyrazol-5-yl)-3’,5’-bis(trifluoromethyl)-[1,1’-biphenyl]-2-yl)oxy)ethyl)-1-(5-((4S)-2-oxohexahydro-1H-thieno[3,4-d]imidazol-4-yl)pentanamido)-3,6,9,12-tetraoxapentadecan-15-amide]

binding to MYC by STD NMR (MYC [1]): confirmed interaction
competition of MYC binding to Biotin-361 (MYC [2]): competed
thermal stability of MYC protein (CETSA) (MYC [9]; 30 min, 361 4–10 μM, G5 15–60 μM, 360 6 μM): significant thermal destabilization
Molecule: O=[N+]([O-])c1ccc(Nc2ccccc2-c2ccccc2)c2nonc12 [Compound G5, reference compound]

competition of MYC binding to Biotin-361 (MYC [2]): competed
Molecule: Cn1nc(C(F)(F)F)cc1-c1ccc(OCOP(=O)(O)O)c(-c2cc(C(F)(F)F)cc(C(F)(F)F)c2)c1O [Phosphate-361, ((6-hydroxy-5-(1-methyl-3-(trifluoromethyl)-1H-pyrazol-5-yl)-3’,5’-bis(trifluoromethyl)-[1,1’-biphenyl]-2-yl)oxy)methyl dihydrogen phosphate]
